Experiments:
SK-MEL-2 = test: Cytotoxicity against human SK-MEL-2 cells by SRB assay; format: functional, cell-based
A549 = test: Cytotoxicity against human A549 cells by SRB assay; format: functional, cell-based
SK-OV-3 = test: Cytotoxicity against human SKOV3 cells by SRB assay; format: functional, cell-based
BV-2 = test: Antiinflammatory activity in mouse BV2 cells assessed as effect on LPS-stimulated nitrite accumulation after 24 hrs by Griess reagent method; format: functional, cell-based; conditions: BV-2, 24 h
Method in brief: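 Nitrite, the stable NO oxidation product, measured in culture supernatant by Griess reaction: 50 µL supernatant mixed with equal volume of reagent (1% sulfanilamide, 0.1% N-1-naphthylethylenediamine dihydrochloride in 5% phosphoric acid). Absorbance at 540 nm read after 10 min. Sodium nitrite standard used for quantitation. L-NMMA served as positive control. IC50 values reported.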

HCT-15 = test: Cytotoxicity against human HCT15 cells by SRB assay; format: functional, cell-based
[1] = Cytotoxicity against mouse BV2 cells by MTT assay; format: cell-based; conditions: bv-2
Method in brief: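 Viability of the same cultures determined by MTT (3-[4,5-dimethylthiazol-2-yl]-2,5-diphenyltetrazolium bromide) assay.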

| IC50 (BV-2) [µM] | Structure (SMILES) | IC50 (SK-MEL-2) [µM] | IC50 (A549) [µM] | IC50 (SK-OV-3) [µM] | IC50 (HCT-15) [µM] | Activity [1] |
| --- | --- | --- | --- | --- | --- | --- |
| 33 | COc1ccc2c(oc3c(OC)c(OC)c(O)cc32)c1O | > 10 | > 10 | > 10 | > 10 | – |
| 50.6 | COc1cc(-c2ccccc2O)cc(OC)c1OC | > 10 | > 10 | > 10 | > 10 | – |
| – | COc1cc(OC)cc(-c2ccc(O)cc2)c1 | > 10 | > 10 | > 10 | > 10 | – |
| – | COc1cc2c(oc3ccccc32)c(OC)c1O [ERIOBOFURAN] | > 10 | > 10 | > 10 | > 10 | – |
| 32.1 | COc1cc(OC)cc(-c2ccccc2O)c1 | > 10 | > 10 | > 10 | > 10 | – |
| – | COc1cc(-c2ccccc2)cc(O)c1O | > 10 | > 10 | > 10 | > 10 | – |
| 21.9 | COc1cc(-c2ccccc2)cc(OC)c1OC [METHOXY AUCUPARIN] | > 10 | > 10 | > 10 | > 10 | – |
| – | COc1cc(-c2ccccc2)cc(Oc2c(OC)cc([C@@H](O)[C@H](O)CO)cc2OC)c1O [BERBEKORIN A] | 4.4 | 8.2 | – | 7 | Toxic |
| – | COc1cc(-c2ccccc2O)cc(OC)c1O | > 10 | > 10 | > 10 | > 10 | – |
| – | COc1cc2c(oc3cccc(O)c32)c(OC)c1O | > 10 | > 10 | > 10 | > 10 | – |
| – | COc1cc(OC)cc(-c2ccccc2)c1 | > 10 | > 10 | > 10 | > 10 | – |
| – | COc1cc(O)cc(-c2ccccc2)c1 | > 10 | > 10 | > 10 | > 10 | – |
| – | COc1cc(-c2ccccc2)cc(OC)c1O [AUCUPARIN] | > 10 | > 10 | > 10 | > 10 | – |
| – | COc1cc2c(oc3cc(O)ccc32)c(OC)c1O | > 10 | > 10 | > 10 | > 10 | – |

— ChEMBL document CHEMBL1154340, “Biphenyls from Berberis koreana” (J Nat Prod, 2009)
